Reference: ChEMBL document CHEMBL1165878, “First biological evaluation of developed 3-benzyloxyfluorenes as novel class of MDR modulators” (Eur J Med Chem, 2010)

Columns and labels:
[1] = Lipophilicity, log P of the compound; assay type: physicochemical; settings: octanol/water
[2] = biological target: T1, ATP-dependent translocase ABCB1 (Homo sapiens, UniProt P08183); test: Inhibition of ABCB1 efflux pump-mediated rhodamine 123 uptake expressed in mouse L5178Y cells assessed as fluorescence activity ratio at 1 uM; assay type: cell-based
T1 sequence (P08183 whole entry): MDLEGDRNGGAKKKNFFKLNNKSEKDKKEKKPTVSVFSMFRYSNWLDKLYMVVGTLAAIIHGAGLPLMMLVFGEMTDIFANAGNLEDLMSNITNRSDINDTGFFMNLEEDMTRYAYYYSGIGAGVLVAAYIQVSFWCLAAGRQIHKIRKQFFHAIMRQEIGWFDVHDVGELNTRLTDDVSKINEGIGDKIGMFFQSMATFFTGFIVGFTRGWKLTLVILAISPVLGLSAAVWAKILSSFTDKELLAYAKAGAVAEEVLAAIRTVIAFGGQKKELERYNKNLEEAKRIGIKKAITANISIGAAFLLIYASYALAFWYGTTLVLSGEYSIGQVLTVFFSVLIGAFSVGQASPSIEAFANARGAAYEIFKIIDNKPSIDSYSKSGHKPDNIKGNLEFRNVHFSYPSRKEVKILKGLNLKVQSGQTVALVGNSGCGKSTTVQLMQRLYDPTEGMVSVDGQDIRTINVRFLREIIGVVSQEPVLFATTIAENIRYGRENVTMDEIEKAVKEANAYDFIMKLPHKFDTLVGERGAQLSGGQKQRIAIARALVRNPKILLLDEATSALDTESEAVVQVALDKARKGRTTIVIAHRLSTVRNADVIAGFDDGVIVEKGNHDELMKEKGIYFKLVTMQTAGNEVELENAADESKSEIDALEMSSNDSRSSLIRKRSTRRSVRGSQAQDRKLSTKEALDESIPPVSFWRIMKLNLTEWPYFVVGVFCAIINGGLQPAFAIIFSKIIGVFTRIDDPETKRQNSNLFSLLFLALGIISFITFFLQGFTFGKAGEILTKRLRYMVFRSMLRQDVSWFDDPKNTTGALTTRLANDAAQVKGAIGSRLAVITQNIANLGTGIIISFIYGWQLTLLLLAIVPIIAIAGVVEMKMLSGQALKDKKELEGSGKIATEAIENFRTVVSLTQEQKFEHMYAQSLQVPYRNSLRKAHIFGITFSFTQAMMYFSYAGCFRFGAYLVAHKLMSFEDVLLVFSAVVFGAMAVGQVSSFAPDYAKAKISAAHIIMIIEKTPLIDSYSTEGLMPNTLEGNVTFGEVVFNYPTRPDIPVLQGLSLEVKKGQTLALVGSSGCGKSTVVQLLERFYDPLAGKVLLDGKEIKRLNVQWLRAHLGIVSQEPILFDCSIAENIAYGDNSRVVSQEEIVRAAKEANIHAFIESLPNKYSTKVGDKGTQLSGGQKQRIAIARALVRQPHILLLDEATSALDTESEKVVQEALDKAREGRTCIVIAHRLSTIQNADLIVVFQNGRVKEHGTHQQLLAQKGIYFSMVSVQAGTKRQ

[3] = biological target: T1, ATP-dependent translocase ABCB1; test: Inhibition of ABCB1 efflux pump-mediated rhodamine 123 uptake expressed in mouse L5178Y cells assessed as fluorescence activity ratio at 10 uM; assay type: cell-based
Outline: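 Mouse T lymphoma L5178Y parental line and an mdr1-retrovirally transfected subline overexpressing only ABCB1, grown in McCoy's 5A with 10% heat-inactivated horse serum and 2 mM glutamine. Rhodamine 123 uptake measured by flow cytometry, 1 ×10⁴ cells each, after resuspension in PBS. FAR = fluorescence of treated ABCB1 subline over parental line, each corrected to untreated control; mean of two determinations.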

logP [1] | Ratio [2] | Ratio [3] | SMILES
6.59 | 1 | 17.14 | Oc1ccc2oc3ncc(OCc4cccc(Cl)c4)c(-c4cccc(Cl)c4)c3c2c1
5.97 | 1.35 | 10.47 | Oc1ccc2oc3ncc(OCc4ccccc4)c(-c4cccc(Cl)c4)c3c2c1
5.97 | 3.04 | 95.58 | Oc1ccc2oc3ncc(OCc4ccccc4)c(-c4ccc(Cl)cc4)c3c2c1
5.97 | 1.26 | 57.42 | Oc1ccc2oc3ncc(OCc4cccc(Cl)c4)c(-c4ccccc4)c3c2c1
5.97 | 1.23 | 56.85 | Oc1ccc2oc3ncc(OCc4ccc(Cl)cc4)c(-c4ccccc4)c3c2c1

Continued, compound first:

SMILES | logP [1] | Ratio [2] | Ratio [3]
Oc1ccc2oc3ncc(OCc4ccccc4)c(-c4ccccc4)c3c2c1 | 5.38 | 1.75 | 34.49
Oc1ccc2oc3ncc(OCc4ccc(Cl)cc4)c(-c4cccc(Cl)c4)c3c2c1 | 6.59 | 1.81 | 2.61
Oc1ccc2oc3ncc(OCc4cccc(Cl)c4)c(-c4ccc(Cl)cc4)c3c2c1 | 6.59 | 1.53 | 21.48
Oc1ccc2oc3ncc(OCc4ccc(Cl)cc4)c(-c4ccc(Cl)cc4)c3c2c1 | 6.59 | 1.11 | 5.92
